According to PMC3712066 (Diabetes, 2013):

Assays:
[1] = test system: FasL, caspase-8, Bid, active caspase-3, BclxL; experiment: Proapoptotic and survival signaling in neuroretina; type: in vivo, Sprague-Dawley rats; conditions: neuroretina of diabetic rats; SST eye drops 10 mg/mL; Western blot
Summary of the method: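 Neuroretina protein extracts were Western blotted for FasL, caspase-8, Bid, Bim, BclxL and active caspase-3, with α-tubulin as loading control. Autoradiograms were quantified by scanning densitometry as arbitrary units, means ± SD. Tissue came from STZ-diabetic rats given daily 10 mg/mL drops or saline vehicle for 14 days, and from nondiabetic controls.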

[2] = test system: rats with streptozotocin-induced diabetes mellitus (STZ-DM); experiment: Assessment of glial activation; type: in vivo, Sprague-Dawley rats; conditions: dose-response; SST eye drops 0.5 mg/mL compared with 2 or 10 mg/mL
Summary of the method: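 Male Sprague-Dawley rats made diabetic with STZ 60 mg/kg i.v. (glucose above 250 mg/dL). One drop daily for 14 days, plus one ~1 h before necropsy; saline vehicle; dose-response at 10, 2, 0.5 mg/mL. Paraffin retinal sections blocked in PBS/1% BSA/0.05% Triton X-100. Rabbit anti-GFAP 1:100, 36 h at 4C; Alexa Fluor 568 secondary. Scored 0–5 by GFAP extent, endfeet/GCL to ONL.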

[3] = Ophthalmological examinations; type: in vivo, Sprague-Dawley rats; conditions: SST eye drops 10 mg/mL, 20 µL once daily; baseline and follow-up (days 7 and 13)
Summary of the method: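 All animals had slit lamp biomicroscopy, indirect ophthalmoscopy and intraocular pressure measurement at baseline and on days 7 and 13 posttreatment. Groups were nondiabetic controls on vehicle, and STZ-diabetic (60 mg/kg i.v.) male Sprague-Dawley rats on once-daily drops of test compound (10 mg/mL) or 0.9% NaCl vehicle.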

[4] = test system: rats with streptozotocin-induced diabetes mellitus (STZ-DM); experiment: Electroretinography; type: in vivo, Sprague-Dawley rats; conditions: diabetic rats, SST eye drops 10 mg/mL once daily; scotopic
Summary of the method: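 Scotopic ERG was recorded in both eyes before treatment and on day 14, after at least 1 h dark adaptation. Rats were under isoflurane with 0.5% proparacaine topically. b-wave amplitude and implicit time were measured to ISCEV definitions after scotopic flash (0 db). Animals were STZ-diabetic rats on daily 10 mg/mL drops or saline vehicle. Paired t test within group; means ± SD.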

[5] = test system: glutamate/aspartate transporter (GLAST); experiment: GLAST expression in retina; type: in vivo, Sprague-Dawley rats; conditions: diabetic rats treated with SST eye drops 10 mg/mL
Summary of the method: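 GLAST mRNA by real-time PCR, normalized to β-actin (relative quantification). For protein, paraffin retinal sections were retrieved in 10 mmol/L sodium citrate pH 6.0 and blocked 1 h at room temperature in 2% BSA/0.05% Tween PBS. They were probed with anti-GLAST 1:200, then Alexa Fluor 488 anti-rabbit (1 h), with DAPI. Fluorescence intensity was quantified as for GFAP. Rats were STZ-diabetic on daily drops or saline.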

[6] = test system: AMPA-induced neurotoxicity; conditions: intravitreal administration; cited from earlier work
[7] = test system: rats with streptozotocin-induced diabetes mellitus (STZ-DM); experiment: Assessment of retinal apoptosis; type: in vivo, Sprague-Dawley rats; conditions: TUNEL; SST eye drops 10 mg/mL once daily, 15 days

Somatostatin [SST]
BclxL expression [1]: greatly improved | effect in preventing glial activation and apoptosis [2]: significantly lower than that obtained using either 2 or 10 mg/mL | differences in the cornea, pupil size, or intraocular pressure among groups [3]: No significant differences | b-wave amplitude, day 14 vs day −1 [4]: no reduction of b-wave amplitude was observed | b-wave implicit time, day 14 vs day −1 [4]: did not increase | diabetes-induced downregulation of GLAST gene and protein expression [5]: this downregulation was prevented | GLAST protein levels in comparison with nondiabetic rats ([5]; immunofluorescence): even increased | protection of the retina from AMPA-induced neurotoxicity [6]: protects the retina from AMPA-induced neurotoxicity | ratio of apoptosis in all retinal layers vs diabetic rats treated with placebo [7]: significantly lower
